Measured values as given in ChEMBL document CHEMBL3627626, “6-Substituted Pyrrolo[2,3-d]pyrimidine Thienoyl Regioisomers as Targeted Antifolates for Folate Receptor α and the Proton-Coupled Folate Transporter in Human Tumors” (J Med Chem, 2015).
Activity calls are given as the source filed them. The rule behind the calls is not given here.

Experiments:
SK-OV-3 [1] = assay: Antitumor activity against human SKOV3 cells expressing RFC/PCFT/FRalpha xenografted in folate-replete diet fed NCR SCID mouse assessed as tumor growth inhibition at 16 mg/kg, iv administered every 4 days on day 3, 7, 11 measured on day 21 relative to control; type: functional
Summary of the method: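 Ten-week-old female NCR SCID mice, fed a folate-deficient or standard folate-replete diet, were implanted subcutaneously and bilaterally with SKOV3 tumour fragments. Randomised at 5 mice/group. Dosed intravenously, 0.2 mL per injection, in 5% ethanol/1% Tween-80/0.5% NaHCO3 in water at pH 6.5, on days 3, 7 and 11. Tumours measured twice weekly and mice weighed daily. T/C taken on day 21; growth delay and log cell kill also reported.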

Mus musculus = assay: Toxicity in folate-replete diet fed NCR SCID mouse xenografted with human SKOV3 cells expressing RFC/PCFT/FRalpha assessed as body weight loss at 16 mg/kg, iv administered every 4 days on day 3, 7, 11; type: organism-based, SK-OV-3; conditions: in vivo, 96 h
R2 = assay: Cytotoxicity against Chinese hamster R2 cells transfected with empty PCDNA3 assessed as cell growth inhibition after 96 hrs by CellTiter-Blue assay; type: cell-based, Cricetulus griseus
RT16 = assay: Selectivity ratio of IC50 for human RFC expressed in Chinese hamster PC43-10 cells assessed as cell growth inhibition to IC50 for human FRalpha expressed in Chinese hamster RT16 cells assessed as cell growth inhibition; type: cell-based
D4 = assay: Selectivity ratio of IC50 for human RFC expressed in Chinese hamster PC43-10 cells assessed as cell growth inhibition to IC50 for human FRbeta expressed in Chinese hamster D4 cells assessed as cell growth inhibition; type: cell-based
KB = assay: Antiproliferative activity against human KB cells expressing FRalpha/PCFT/RFC assessed as cell growth inhibition after 96 hrs by CellTiter-Blue assay in presence of 200 nM folic acid; type: functional, cell-based
SK-OV-3 [2] = assay: Antiproliferative activity against human SKOV3 cells after 96 hrs by CellTiter-Blue assay; type: functional, cell-based; conditions: SK-OV-3, 96 h
Summary of the method: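 IGROV1 and SKOV3 cells plated at ~2500–5000 cells/well in folate-free RPMI 1640 with 10% dialyzed FBS, antibiotics and 2 nM LCV, over a range of drug concentrations, ±200 nM folic acid in parallel. Incubated up to 96 h. Viability read by Cell Titer Blue fluorescence (ex 560/em 590 nm).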

[3] = molecular target: Folate receptor beta (Homo sapiens) (UniProt P14207); assay: Binding affinity to human FRbeta expressed in Chinese hamster D4 cells assessed as intracellular drug level at 50 nM at 37 degC after 1 hr; type: cell-based
Summary of the method: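 D4 CHO cells (human FRβ) were acid-washed at pH 3.5, then given 50 nM [3H]drug in HBSS pH 7.4 at 37 °C for 60 min. A second acid wash removed surface-bound label to give the intracellular fraction. Cells were solubilised in NaOH, and values expressed as pmol/mg protein. Mean ±SEM of three experiments.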

[4] = molecular target: T1, Trifunctional purine biosynthetic protein adenosine-3 (Homo sapiens) (UniProt P22102); assay: Inhibition of GARFTase in human KB cells expressing FRalpha/PCFT/RFC assessed as cell growth inhibition after 96 hrs by CellTiter-Blue assay in presence of adenosine; type: cell-based
T1 sequence (whole entry): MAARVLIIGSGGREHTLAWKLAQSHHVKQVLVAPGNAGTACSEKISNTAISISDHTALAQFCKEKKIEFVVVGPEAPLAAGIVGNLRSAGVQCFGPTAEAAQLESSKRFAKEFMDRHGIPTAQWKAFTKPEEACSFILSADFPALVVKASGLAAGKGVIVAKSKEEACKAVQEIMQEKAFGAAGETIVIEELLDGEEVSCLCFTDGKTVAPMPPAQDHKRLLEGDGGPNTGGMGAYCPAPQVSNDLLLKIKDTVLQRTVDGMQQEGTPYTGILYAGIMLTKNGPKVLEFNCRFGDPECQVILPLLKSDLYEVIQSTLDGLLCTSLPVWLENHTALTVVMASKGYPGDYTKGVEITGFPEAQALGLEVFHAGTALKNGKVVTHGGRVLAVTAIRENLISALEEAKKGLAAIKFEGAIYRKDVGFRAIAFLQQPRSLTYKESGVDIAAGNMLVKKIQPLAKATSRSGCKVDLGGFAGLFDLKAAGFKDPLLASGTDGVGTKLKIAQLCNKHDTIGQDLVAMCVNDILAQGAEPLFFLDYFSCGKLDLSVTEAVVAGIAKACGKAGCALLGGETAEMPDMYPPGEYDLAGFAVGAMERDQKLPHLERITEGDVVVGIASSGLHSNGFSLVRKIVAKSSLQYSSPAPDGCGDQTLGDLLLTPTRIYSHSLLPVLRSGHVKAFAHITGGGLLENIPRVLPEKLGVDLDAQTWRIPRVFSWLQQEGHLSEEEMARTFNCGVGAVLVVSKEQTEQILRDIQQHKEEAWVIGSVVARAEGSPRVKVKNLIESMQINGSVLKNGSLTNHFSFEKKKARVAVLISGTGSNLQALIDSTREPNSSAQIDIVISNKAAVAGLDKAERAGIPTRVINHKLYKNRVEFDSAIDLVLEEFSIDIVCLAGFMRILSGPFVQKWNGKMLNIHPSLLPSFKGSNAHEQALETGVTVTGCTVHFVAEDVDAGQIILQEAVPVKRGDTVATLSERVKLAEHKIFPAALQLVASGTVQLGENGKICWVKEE

[5] = molecular target: T2, Trifunctional purine biosynthetic protein adenosine-3 (Homo sapiens, UniProt P22102); assay: Inhibition of GARFTase in human KB cells expressing FRalpha/PCFT/RFC assessed as incorporation of [14C(U)]-glycine into [14C]-formyl GAR preincubated for 1 hr followed by azaserine, L-glutamine, 14C(U)]-glycine addition measured after 16 hrs; type: cell-based
T2 sequence (P22102 whole entry): T1 sequence (whole entry)
Summary of the method: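 In situ assay in KB cells. Cells were exposed to a range of drug concentrations with [14C]glycine for 16 h under proliferation-assay conditions, with azaserine present. Radiolabelled metabolites were extracted and separated on anion exchange columns, and [14C]formyl GAR quantified. Mean ±SE of three experiments.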

[6] = molecular target: T2, Trifunctional purine biosynthetic protein adenosine-3; assay: Inhibition of human recombinant His-tagged GARFTase assessed as formation of 5,8-dideazafolate from 10-formyl-5,80-dideazafolic acid measured every 15 secs over 20 mins by spectrophotometric analysis

Sequence of Folate receptor beta (Homo sapiens) (P14207 17-230 limits assumed): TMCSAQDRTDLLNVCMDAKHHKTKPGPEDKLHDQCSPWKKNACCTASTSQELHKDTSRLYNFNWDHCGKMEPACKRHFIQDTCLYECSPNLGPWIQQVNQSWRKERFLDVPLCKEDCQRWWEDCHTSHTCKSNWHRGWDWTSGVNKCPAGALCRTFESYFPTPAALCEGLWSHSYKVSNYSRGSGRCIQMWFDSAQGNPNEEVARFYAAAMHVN

`Nc1nc2[nH]c(CCCc3cc(C(=O)N[C@@H](CCC(=O)O)C(=O)O)cs3)cc2c(=O)[nH]1` was tested, and the T/C (SK-OV-3 [1]) was 69%, the Activity (Mus musculus) was “Non-toxic” and the IC50 (R2) was > 1000 nM. It also gave a Ratio IC50 (RT16) of 610, a Ratio IC50 (D4) of 1890 and an IC50 (KB) of 105 nM. The IC50 (SK-OV-3 [2]) was 15.5 nM, the Activity [3] was 3.35 pmol/mg and the inhibition [4] was “inactive”. It also gave an IC50 [5] of 2.6 nM and a Ki [6] of 9.1 nM.
